This note sets out measurements from ChEMBL document CHEMBL4052588, “Design of a Biased Potent Small Molecule Inhibitor of the Bromodomain and PHD Finger-Containing (BRPF) Proteins Suitable for Cellular and in Vivo Studies” (J Med Chem, 2017).

One data set deals with Hs 766. The experiment in a line: Growth inhibition of human Hs766T cells after 72 hrs. The format is functional. The conditions noted are these: Hs 766, 72 h.
The target of the next data set is hERG (KCNH2) (Homo sapiens, UniProt Q12809). The experiment in a line: Inhibition of human ERG at 30 uM.
For data set [1], the target named is T1, Bromodomain and PHD finger-containing protein 3 (Homo sapiens, UniProt Q9ULD4).
T1 sequence (Q9ULD4 whole entry): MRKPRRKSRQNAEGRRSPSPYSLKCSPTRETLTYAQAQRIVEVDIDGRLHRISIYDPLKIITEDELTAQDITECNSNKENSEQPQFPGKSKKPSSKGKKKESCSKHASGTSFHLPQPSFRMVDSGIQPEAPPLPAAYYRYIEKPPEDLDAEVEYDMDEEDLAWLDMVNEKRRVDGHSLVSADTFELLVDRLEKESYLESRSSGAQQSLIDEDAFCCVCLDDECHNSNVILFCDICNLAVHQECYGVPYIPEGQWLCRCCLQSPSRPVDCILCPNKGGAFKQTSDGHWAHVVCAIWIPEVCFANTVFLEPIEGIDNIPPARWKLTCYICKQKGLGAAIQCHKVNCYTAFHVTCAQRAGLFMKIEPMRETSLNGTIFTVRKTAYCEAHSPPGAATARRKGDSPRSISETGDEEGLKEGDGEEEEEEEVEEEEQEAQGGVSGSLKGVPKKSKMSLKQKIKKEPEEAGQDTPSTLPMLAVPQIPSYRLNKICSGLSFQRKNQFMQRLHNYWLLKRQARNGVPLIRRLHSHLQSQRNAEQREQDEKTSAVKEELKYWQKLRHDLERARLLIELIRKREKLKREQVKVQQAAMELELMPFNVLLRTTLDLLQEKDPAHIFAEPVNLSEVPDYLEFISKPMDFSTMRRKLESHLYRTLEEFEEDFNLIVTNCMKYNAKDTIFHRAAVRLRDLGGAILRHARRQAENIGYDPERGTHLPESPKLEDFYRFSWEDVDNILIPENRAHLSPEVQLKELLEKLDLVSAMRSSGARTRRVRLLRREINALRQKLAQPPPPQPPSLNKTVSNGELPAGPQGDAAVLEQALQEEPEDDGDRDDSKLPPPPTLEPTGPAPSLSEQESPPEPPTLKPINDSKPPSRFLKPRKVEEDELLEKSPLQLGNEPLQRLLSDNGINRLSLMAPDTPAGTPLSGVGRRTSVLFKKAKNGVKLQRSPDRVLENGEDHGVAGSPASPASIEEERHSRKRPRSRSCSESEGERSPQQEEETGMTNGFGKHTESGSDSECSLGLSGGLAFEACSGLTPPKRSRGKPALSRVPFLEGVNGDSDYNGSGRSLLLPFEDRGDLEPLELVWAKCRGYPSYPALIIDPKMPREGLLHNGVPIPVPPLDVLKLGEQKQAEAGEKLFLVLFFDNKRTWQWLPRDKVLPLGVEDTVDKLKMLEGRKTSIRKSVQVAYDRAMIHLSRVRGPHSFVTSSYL
The experiment in a line: Binding affinity to human BRPF3 by isothermal titration calorimetry. (In general: ITC needs no label: the signal is the heat of the interaction.)

Data set [2] is described as follows: Elimination half life in CD-1 mouse plasma at 1 mg/kg, iv administered as bolus. The data set is classed as ADME, organism-based. To be noted: read-out: beta t1/2 (converted). A digest of the protocol: (§1)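 Female CD-1 mice (n = 3), single dosing: intravenous 1.0 mg/kg, or oral 3.0 mg/kg given as a suspension. Blood levels were followed over time to derive clearance, volume of distribution, elimination half-life, Cmax, Tmax, AUC0−∞, oral bioavailability and fraction absorbed.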

The next data set deals with SNU-5. The data set can be described thus: Growth inhibition of human SNU5 cells after 72 hrs. The data set is classed as functional. To be noted: SNU-5, 72 h.
The next data set deals with CWR22R. The data set can be described thus: Growth inhibition of human 22Rv1 cells after 72 hrs. The data set is classed as functional. To be noted: 22Rv1, 72 h.
The nature of data set [3]: Growth inhibition of human SW403 cells after 72 hrs. The data set is classed as functional. The conditions noted are these: SW-403, 72 h.
The nature of data set [4]: Fraction unbound in mouse plasma. The data set is classed as ADME, cell-free.
Data set [5] in a line: Tmax in CD-1 mouse blood at 3 mg/kg, po. The data set is classed as ADME, organism-based. The conditions noted are these: whole blood. A digest of the protocol:
as §1

Data set [6] in a line: Growth inhibition of human MOLP8 cells after 72 hrs. The data set is classed as functional. To be noted: MOLP-8, 72 h.
A further data set relates to KG-1. The data set can be described thus: Growth inhibition of human KG1 cells after 72 hrs. To be noted: KG-1, 72 h. The format is functional.
The nature of data set [7]: Growth inhibition of human QGP1 cells after 72 hrs. To be noted: QGP-1, 72 h. The format is functional.

hERG (KCNH2), sequence (Q12809 whole entry): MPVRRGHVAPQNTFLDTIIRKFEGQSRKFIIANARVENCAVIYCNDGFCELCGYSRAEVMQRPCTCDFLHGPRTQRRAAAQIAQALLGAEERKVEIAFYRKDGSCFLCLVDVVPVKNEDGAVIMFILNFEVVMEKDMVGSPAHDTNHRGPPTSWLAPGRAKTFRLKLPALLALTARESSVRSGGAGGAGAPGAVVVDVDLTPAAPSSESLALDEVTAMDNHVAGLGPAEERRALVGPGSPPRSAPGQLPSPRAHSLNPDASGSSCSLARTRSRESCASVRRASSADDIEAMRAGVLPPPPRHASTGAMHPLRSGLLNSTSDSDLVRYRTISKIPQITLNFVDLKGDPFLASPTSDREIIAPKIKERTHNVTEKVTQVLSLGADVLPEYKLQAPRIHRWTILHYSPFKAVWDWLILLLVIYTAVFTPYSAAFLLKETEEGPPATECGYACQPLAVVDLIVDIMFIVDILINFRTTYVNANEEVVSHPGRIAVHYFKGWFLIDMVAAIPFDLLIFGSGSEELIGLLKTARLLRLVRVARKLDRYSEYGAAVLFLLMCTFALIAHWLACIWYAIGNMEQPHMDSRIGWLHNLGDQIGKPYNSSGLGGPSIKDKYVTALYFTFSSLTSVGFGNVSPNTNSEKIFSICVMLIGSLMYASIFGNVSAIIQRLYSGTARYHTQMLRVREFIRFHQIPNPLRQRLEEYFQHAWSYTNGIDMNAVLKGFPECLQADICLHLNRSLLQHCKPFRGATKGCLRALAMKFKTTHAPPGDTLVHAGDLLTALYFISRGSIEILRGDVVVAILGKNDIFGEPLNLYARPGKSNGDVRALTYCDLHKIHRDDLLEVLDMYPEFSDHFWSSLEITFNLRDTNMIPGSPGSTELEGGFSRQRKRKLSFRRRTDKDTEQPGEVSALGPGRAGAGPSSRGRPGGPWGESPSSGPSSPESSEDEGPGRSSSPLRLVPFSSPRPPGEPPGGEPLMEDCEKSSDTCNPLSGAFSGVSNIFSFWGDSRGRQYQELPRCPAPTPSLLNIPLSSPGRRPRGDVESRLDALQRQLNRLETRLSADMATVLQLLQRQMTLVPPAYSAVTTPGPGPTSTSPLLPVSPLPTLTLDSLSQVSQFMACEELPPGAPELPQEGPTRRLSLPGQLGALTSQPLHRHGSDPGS

For orientation: GI50 means the concentration that inhibits growth by half. Read a low GI50 as more potent growth inhibition. One may read the inhibition as the drop in the measured response relative to a control, in per cent. A low value points to little suppression. As a reminder, the Kd is a measure of binding affinity in units of concentration. Lower therefore signals higher affinity. For orientation: fraction unbound means free concentration divided by total concentration. A lower fraction unbound goes with little free substance. As usually defined, the Tmax is the time at which the peak concentration occurs. Take `Cc1cc2cc(NS(=O)(=O)c3ccc(C#N)cc3)ccc2n(C)c1=O`: the GI50 in the data set on Hs 766 was 1 to 10 µM; with SNU-5, 1 to 10 µM; with CWR22R it was 1 to 10 µM; in data set [3], 1 to 10 µM; in data set [6], 1 to 10 µM; in the data set on KG-1, 7 µM. In data set [7], the GI50 lay in the range of 1 to 10 µM. This compound also showed an inhibition at 30 µM at hERG (KCNH2) of 45.6%. Also, in data set [1], the Kd was found to be 0.94 µM. The half-life in data set [2] was 2 h. In data set [4], this compound registered a fraction unbound of 0.03. In addition, the Tmax in data set [5] turned out to be 1 h.
